CTSL1 counter – Fasciola hepatica cathepsin L1 inhibitors, primary screen, counter-screen for PFM18AAP inhibitor project, biochemical, QFRET, fluorogenic peptide substrate; recombinant F. hepatica cathepsin L1, Z-Leu-Arg-MCA fluorescence; inhibition, % at 5.96 µM; 300,000 compounds, 0.49% hits;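 active = inhibition above the mean of all tested compounds plus 3 SD, set per screening campaign, cut at about 17% in these data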;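 also: 0% = plate median of test compound wells and 100% = 1 µM Z-Phe-Ala-diazomethylketone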
HCV NS3 hel inh – inhibitors of HCV NS3 helicase, primary screen, biochemical, Cy5 molecular beacon fluorescence; Hepatitis C virus NS3 helicase; NS3 helicase DNA unwinding; inhibition, % at 10.9 µM; 290,000 compounds, 0.56% hits; AID 1800, 2009;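 active = inhibition above the mean of all tested compounds plus 3 SD, set per campaign, cut at about 35% in these data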;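 also: 0% = DMSO wells and 100% = thioflavine S control wells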
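test system = hepatitis C virus NS3 helicase domain fragment enzyme | reagent = annealed dual-labelled DNA beacon duplex, ATP-started | times = 1 h at 25 °C | detection = Cy5 fluorescence, 0 and 60 min reads | read-out basis = percent inhibition from t60/t0 fluorescence ratio | control set = DMSO and thioflavine S | replication = one well per compound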
EBNA-1 inhibitor – EBNA-1 DNA-binding inhibitors, primary screen, biochemical, fluorescence polarization. AID 1950, 2009. inhibition, % at 14.8 µM. 300,000 compounds, 0.34% hits; in the data active = inhibition above about 28%
ZTA DNA inh – blocks Epstein-Barr virus ZTA, an EBNA-1 counter-screen; P03206; ZTA-DNA binding, fluorescence polarization; inhibition, % at 11 µM; 320,000 compounds, 0.15% hits; AID 2234; in the data active = inhibition above about 33%
Target sequence (P03206 whole entry, looked up): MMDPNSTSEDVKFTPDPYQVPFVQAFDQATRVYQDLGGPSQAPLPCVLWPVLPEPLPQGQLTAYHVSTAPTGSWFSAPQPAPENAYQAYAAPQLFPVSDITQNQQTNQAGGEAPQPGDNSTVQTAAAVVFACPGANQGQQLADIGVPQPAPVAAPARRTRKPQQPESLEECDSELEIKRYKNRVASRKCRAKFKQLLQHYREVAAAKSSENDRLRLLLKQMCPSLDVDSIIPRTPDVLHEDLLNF
NS3 hel confirm – HCV NS3 helicase inhibitors, retest, confirmation, biochemical, Cy5 molecular beacon fluorescence, triplicate. shares compounds with HCV NS3 hel inh. NS3 helicase DNA unwinding. inhibition, % at 10.9 µM. 1,600 compounds, 31% hits;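 active = inhibition above the mean of all tested compounds plus 3 SD, cutoff set per campaign, cut at about 36% in these data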
DNA FID counter – compounds displacing fluorescent DNA intercalator, artefact control for HCV NS3 helicase inhibitor project, biochemical, FID fluorescence, triplicate; inhibition, % at 7.9 µM; DNA fluorescent intercalator displacement; shares compounds with HCV NS3 hel inh; 1,600 compounds, 4% hits; in the data active = inhibition above about 37%;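 also: 0% = vehicle and 100% = reference compound; higher means more displacement of ethidium bromide from the DNA hairpin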
FID counter DR – compounds displacing fluorescent intercalator from DNA, dose response, counter-screen for HCV NS3 helicase inhibitor project, biochemical, fluorescence | IC50, µM | shares compounds with HCV NS3 hel inh | fluorescent intercalator displacement from DNA | AID 2172, 2009 | 120 tested, under 10 active; call rule not given here
An asterisk follows results filed as active; i = inactive; x = no result given; + = active, no number. Sampled rows, rich in hits. Any-hit rate of the full collection: about 1.4%.

SMILES | CTSL1 counter | HCV NS3 hel inh | EBNA-1 inhibitor | ZTA DNA inh | NS3 hel confirm | DNA FID counter | others
COc1ccc(C2=NN(c3nc4ccccc4s3)C(=O)/C2=C\N(C)C)cc1 | 0 | 47* | 11 | 15 | 18 | -5
NS(=O)(=O)c1ccc(CCNCc2cccs2)cc1 | -4 | 8 | 6 | 13 | x | x
Cc1ccc(-c2csc(/C(C#N)=C/Nc3ccc4c(c3)OCCO4)n2)cc1 | -2 | 1 | 7 | 3 | x | x
Cc1c(C#N)c(O)[nH]c(=O)c1N=Nc1ccc(S(N)(=O)=O)cc1 | 1 | 57* | -8 | 9 | -15 | 12
O=C(CCCCCn1c(=S)[nH]c2cc3c(cc2c1=O)OCO3)N1CCN(C(=O)c2ccco2)CC1 | -1 | -1 | 14 | 14 | x | x
COc1ccc2nc(NC(=O)c3ccc([N+](=O)[O-])o3)sc2c1 | 6 | 64* | -9 | -15 | 7 | 10
CC(=O)N(C1=C(N2CCOCC2)C(=O)c2ccccc2C1=O)c1ccc(C(=O)O)cc1 | 14 | 10 | -4 | -6 | x | x
CCOC(=O)c1ccc2nc(C)c(CC)c(Cl)c2c1 | -2 | -8 | 0 | -12 | x | x
Nc1cc(=O)nc(SCC(=O)N2CCN(c3ccccc3)CC2)n1-c1ccc(F)cc1 | 3 | 3 | 0 | -2 | x | x
Cc1ccc(-c2csc(Cc3nc(-c4ccc5c(c4)CCC(=O)N5)cs3)n2)cc1 | 0 | 40* | 11 | 1 | -3 | -10
O=C(N/C(=C/c1ccco1)C(=O)N1CCCCCC1)c1ccccc1 | -1 | 10 | 0 | 4 | x | x
COC(=O)C(C)N(C#N)c1nc(C)cc(C)n1 (centres undefined) | -4 | 2 | 9 | 9 | x | x
COC(=O)CN1C(=O)[C@H]2[C@@H](c3ccc(C)o3)N3C(=O)CN(CCO)C(=O)[C@@]3(Cc3ccccc3)[C@H]2C1=O | -4 | 45* | -3 | 22 | -7 | 3
O=c1oc2ccccc2c(Nc2cccc3ccccc23)c1[N+](=O)[O-] | 5 | -2 | 7 | 6 | x | x
NNC(=O)c1oc2nc(-c3ccco3)cc(-c3ccco3)c2c1N | 4 | 51* | 7 | 11 | 3 | -26
CCCCOc1ccc(-c2cc(C(F)(F)F)c(C#N)c(SCC(=O)O)n2)cc1 | 4 | 43* | -2 | -24 | 81* | -14 | FID counter DR=i
CSc1ccc(NC(=O)Nc2ccc(C(=O)NCC(=O)O)cc2)cc1 | x | 25 | x | x | -27 | 5
O=C(/C=C\c1ccc(-c2ccccc2)o1)c1ccccc1 | 66* | 40* | -4 | 1 | 17 | 53*
Nc1cccc(Oc2cnccn2)c1 | -4 | 20 | -8 | 1 | x | x
CCCn1c(/C=C/c2ccco2)nc2ccccc21 | 0 | 52* | -2 | 8 | 1 | 5
Brc1ccc(-c2nnc(-c3ccccc3Br)o2)cc1 | 1 | -2 | -2 | -4 | x | x
CCOC(=O)C1(Cc2cccc(Cl)c2)CCCN(C(=O)c2ccoc2C)C1 (centres undefined) | x | 44* | x | x | -7 | -53
C/C(=N\NC(=O)c1cccc2ccccc12)c1cccnc1 | x | 3 | x | x | x | x
O=C(O)c1ccc(-n2nc(C(F)(F)F)c3c2-c2ccoc2CC3)cc1 | 0 | 37* | -11 | -8 | 51* | -14
COC(=O)c1cccc(-n2c(=O)n(Cc3ccccc3)c(=O)c3[nH]cnc32)c1C | 3 | 1 | 3 | 7 | x | x
SMILES | CTSL1 counter | HCV NS3 hel inh | EBNA-1 inhibitor | ZTA DNA inh | NS3 hel confirm | DNA FID counter | others
CC(=O)Oc1ccc(C23CC4CC(CC(C4)C2)C3)cc1C(=O)O | 1 | 40* | 18 | 3 | 28 | -26
Cc1nnc2sc(SCC(=O)Nc3nccs3)nn2c1=O | -2 | 40* | -4 | -7 | 5 | 2
CCOc1ccccc1NC(=O)CCCN1C(=S)NC(C)(C)CC1C (centres undefined) | -3 | 1 | 1 | 8 | x | x
O=C(N/N=C/c1cc(Cl)c(O)c(Cl)c1)c1cc2c(ccc3ccccc32)o1 | 5 | 45* | 11 | 12 | 53* | -6 | FID counter DR=>79
O=C(O)CN1C(=O)/C(=C/c2ccc(N3CCCCC3)o2)SC1=S | -2 | 61* | -4 | 3 | 27 | 0
Cc1ccc(NC(=O)COC(=O)C2CC3C=CC2C3)cc1S(=O)(=O)N1CCCCC1 (centres undefined) | -16 | 62* | 2 | 5 | -3 | -20
O=C(NC(=O)N1CCCCCC1)c1ccccc1 | -3 | -2 | -6 | 0 | x | x
O=C1C(=O)N(Cc2ccncc2)C(c2cccc(O)c2)/C1=C(\O)c1ccc2c(c1)OCCO2 (centres undefined) | 3 | 41* | 1 | -23 | -9 | 12
Cc1ccc(C(=O)CSC2=C(C#N)C(c3ccco3)C3=C(CCCC3=O)N2)cc1 (centres undefined) | 4 | 23 | -3 | -23 | x | x
COc1ccc(NC(=O)CSc2ccc(-c3ccco3)nn2)cc1 | -2 | 13 | 7 | 4 | x | x
COc1ccc(CNC2CC(=O)N(C)C2=O)cc1 (centres undefined) | -2 | 3 | 2 | -8 | x | x
COc1ccccc1Nc1nc(C)nc2c1oc1ccccc12 | 0 | -8 | -3 | 13 | x | x
COc1ccc(N2CCN(C(=O)CN3C(=O)NC4(CCCCCC4)C3=O)CC2)cc1 | x | x | x | -5 | x | x
Cc1cc(O)c2c(C)c(CC(=O)N3CCN(C(=O)C4COc5ccccc5O4)CC3)c(=O)oc2c1 (centres undefined) | 6 | 46* | -3 | -3 | -5 | -30
O=C(CNC(=O)c1cccc(Cl)c1)Nc1ccc(F)c(F)c1F | 7 | -13 | -9 | 6 | x | x
O=c1/c(=C/c2ccccn2)sc2nc3ccccc3n12 | 2 | 6 | -5 | 12 | x | x
COc1ccc(-c2nnc(N3CCCCC3)c3ccccc23)cc1 | 6 | -4 | 1 | 9 | x | x
CC1CCC2C(C1)OS(=O)(=O)NC2(C)C (centres undefined) | -2 | 41* | 9 | 2 | 1 | -2
CN(C(=S)Oc1ccc(C(=O)Nc2ccccc2)cc1)c1ccccc1 | -1 | -15 | 5 | -13 | x | x
CN1CCC(OC(=O)c2ccccc2)CC1 | 4 | 19 | 1 | -18 | x | x
O=C(CC1SC(=O)N(c2ccccc2)C1=O)Nc1cccc2ccccc12 (centres undefined) | 1 | 46* | -3 | 16 | -4 | -2
O=C(NC(=S)Nc1ccc(-c2ccc(CO)o2)cc1)c1cccs1 | 11 | 37* | -9 | 8 | 40* | 13
COc1ccc(/C=N\NC(=O)c2cc(O)c(O)c(O)c2)cc1COc1ccc(C(=O)OCC(C)C)cc1 | -1 | 39* | 0 | -3 | 56* | -9 | FID counter DR=>79
NNS(=O)(=O)c1ccc2c(c1)Cc1cc(S(=O)(=O)NN)ccc1-2 | 8 | 39* | 5 | 12 | -17 | 2
C[n+]1cccc(/C=N/Nc2nc(Cl)c(C#N)c(Cl)c2Cl)c1 | -1 | -1 | 1 | 10 | x | x
